From ChEMBL document CHEMBL4321879, “Novel Class of Colony-Stimulating Factor 1 Receptor Kinase Inhibitors Based on an o-Aminopyridyl Alkynyl Scaffold as Potential Treatment for Inflammatory Disorders” (J Med Chem, 2020) come the findings set out here.

Some results are limits rather than exact numbers.

Chain of Fibroblast growth factor receptor 3 (P22607 whole entry, the tested form may be a part): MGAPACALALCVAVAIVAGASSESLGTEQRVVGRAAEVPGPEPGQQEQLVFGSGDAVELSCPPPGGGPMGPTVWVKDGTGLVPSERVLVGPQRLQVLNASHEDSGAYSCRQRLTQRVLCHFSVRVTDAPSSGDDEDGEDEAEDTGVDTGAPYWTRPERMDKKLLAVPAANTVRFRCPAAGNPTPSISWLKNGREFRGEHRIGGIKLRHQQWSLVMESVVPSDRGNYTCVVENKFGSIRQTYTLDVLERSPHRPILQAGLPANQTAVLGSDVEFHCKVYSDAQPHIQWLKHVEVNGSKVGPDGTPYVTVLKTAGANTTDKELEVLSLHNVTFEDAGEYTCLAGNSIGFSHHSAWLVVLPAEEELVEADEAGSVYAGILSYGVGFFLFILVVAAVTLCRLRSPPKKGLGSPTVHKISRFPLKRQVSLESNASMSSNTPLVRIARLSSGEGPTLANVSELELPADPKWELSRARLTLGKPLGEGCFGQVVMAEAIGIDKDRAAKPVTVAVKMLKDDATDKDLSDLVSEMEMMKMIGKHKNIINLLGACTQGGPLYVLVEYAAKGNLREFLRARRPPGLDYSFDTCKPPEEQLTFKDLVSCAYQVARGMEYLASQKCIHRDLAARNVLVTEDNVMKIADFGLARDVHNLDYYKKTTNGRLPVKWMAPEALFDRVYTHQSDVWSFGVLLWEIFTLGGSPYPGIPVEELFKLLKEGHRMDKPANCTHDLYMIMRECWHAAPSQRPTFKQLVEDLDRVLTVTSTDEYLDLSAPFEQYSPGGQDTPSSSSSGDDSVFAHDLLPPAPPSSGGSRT
Chain of Fibroblast growth factor receptor 1 (P11362 whole entry, the tested form may be a part): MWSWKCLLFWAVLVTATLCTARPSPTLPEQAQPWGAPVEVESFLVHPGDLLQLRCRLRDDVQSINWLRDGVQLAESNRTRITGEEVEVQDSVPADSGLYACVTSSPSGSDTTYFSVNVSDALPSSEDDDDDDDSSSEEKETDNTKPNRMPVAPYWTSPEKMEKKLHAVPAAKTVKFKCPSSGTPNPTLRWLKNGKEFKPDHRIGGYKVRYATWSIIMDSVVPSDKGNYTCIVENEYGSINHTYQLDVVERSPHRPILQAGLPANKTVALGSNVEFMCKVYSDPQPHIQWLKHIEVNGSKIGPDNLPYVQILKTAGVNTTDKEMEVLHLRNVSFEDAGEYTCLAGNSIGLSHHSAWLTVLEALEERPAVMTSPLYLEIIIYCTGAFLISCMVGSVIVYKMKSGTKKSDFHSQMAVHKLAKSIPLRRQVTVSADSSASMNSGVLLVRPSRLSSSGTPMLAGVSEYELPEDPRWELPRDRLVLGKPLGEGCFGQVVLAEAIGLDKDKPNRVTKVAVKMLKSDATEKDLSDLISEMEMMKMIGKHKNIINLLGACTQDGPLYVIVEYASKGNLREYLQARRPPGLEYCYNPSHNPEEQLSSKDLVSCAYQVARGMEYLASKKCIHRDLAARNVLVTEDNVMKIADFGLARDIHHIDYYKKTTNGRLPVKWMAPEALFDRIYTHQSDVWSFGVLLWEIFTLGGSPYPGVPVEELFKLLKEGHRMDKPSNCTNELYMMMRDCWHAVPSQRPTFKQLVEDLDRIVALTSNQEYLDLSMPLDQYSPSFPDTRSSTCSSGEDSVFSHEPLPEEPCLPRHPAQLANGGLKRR
Chain of Fibroblast growth factor receptor 4 (P22455 whole entry, the tested form may be a part): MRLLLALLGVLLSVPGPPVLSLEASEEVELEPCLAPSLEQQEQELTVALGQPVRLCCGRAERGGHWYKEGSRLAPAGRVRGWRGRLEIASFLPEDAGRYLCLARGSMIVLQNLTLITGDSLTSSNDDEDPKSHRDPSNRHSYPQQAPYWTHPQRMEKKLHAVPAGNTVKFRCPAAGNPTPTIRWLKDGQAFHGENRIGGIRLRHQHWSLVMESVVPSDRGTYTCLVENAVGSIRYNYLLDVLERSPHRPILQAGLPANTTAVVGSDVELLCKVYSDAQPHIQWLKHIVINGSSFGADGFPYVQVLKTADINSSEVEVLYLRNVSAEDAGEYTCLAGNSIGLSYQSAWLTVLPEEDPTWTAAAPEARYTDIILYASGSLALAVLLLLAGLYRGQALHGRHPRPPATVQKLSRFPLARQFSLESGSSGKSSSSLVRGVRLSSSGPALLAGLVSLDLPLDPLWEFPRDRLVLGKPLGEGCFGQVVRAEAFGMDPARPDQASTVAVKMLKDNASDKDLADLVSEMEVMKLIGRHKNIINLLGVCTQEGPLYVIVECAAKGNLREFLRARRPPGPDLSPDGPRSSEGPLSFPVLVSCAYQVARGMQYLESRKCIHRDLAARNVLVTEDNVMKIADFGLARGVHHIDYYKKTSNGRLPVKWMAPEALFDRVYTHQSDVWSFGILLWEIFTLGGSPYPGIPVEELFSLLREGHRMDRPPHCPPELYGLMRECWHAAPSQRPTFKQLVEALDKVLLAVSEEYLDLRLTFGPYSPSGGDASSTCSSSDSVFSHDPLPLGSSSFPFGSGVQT

The subject of the first series is RAW264.7. The experiment in a line: Antiinflammatory activity in mouse RAW264.7 cells assessed as reduction in LPS-induced IL6 release measured after 24 hrs by ELISA. Format: functional, cell-based. Conditions: RAW264.7, 24 h. Summed up: (§1)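 RAW264.7 cells in DMEM with 10% FBS and 0.125% DMSO were incubated with compound, then primed with LPS 1 μg/mL for 24 h. Supernatant TNF-α and IL-6 measured by mouse ELISA. IC50 from log(inhibitor) versus normalized response nonlinear fit.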
For orientation: ELISA stands for enzyme-linked immunosorbent assay.
As a reminder, the IC50 is the point on the concentration scale where inhibition reaches its midpoint. As for `FC(F)(F)c1ccc(CNc2ccc(Cc3c[nH]c4ncc(Cl)cc34)cn2)cn1` [PEXIDARTINIB], the IC50 was found to be 430 nM.

In a further series the target is Fibroblast growth factor receptor 2 (Homo sapiens, UniProt P21802). The experiment in a line: Inhibition of recombinant human N-terminal His6-tagged FGFR2 (456 to 770 residues) expressed in baculovirus infected Sf21 insect cells using poly (Glu, Tyr)4:1 as substrate measured after 1 hr by ELISA.
Chain of Fibroblast growth factor receptor 2 (P21802 whole entry, the tested form may be a part): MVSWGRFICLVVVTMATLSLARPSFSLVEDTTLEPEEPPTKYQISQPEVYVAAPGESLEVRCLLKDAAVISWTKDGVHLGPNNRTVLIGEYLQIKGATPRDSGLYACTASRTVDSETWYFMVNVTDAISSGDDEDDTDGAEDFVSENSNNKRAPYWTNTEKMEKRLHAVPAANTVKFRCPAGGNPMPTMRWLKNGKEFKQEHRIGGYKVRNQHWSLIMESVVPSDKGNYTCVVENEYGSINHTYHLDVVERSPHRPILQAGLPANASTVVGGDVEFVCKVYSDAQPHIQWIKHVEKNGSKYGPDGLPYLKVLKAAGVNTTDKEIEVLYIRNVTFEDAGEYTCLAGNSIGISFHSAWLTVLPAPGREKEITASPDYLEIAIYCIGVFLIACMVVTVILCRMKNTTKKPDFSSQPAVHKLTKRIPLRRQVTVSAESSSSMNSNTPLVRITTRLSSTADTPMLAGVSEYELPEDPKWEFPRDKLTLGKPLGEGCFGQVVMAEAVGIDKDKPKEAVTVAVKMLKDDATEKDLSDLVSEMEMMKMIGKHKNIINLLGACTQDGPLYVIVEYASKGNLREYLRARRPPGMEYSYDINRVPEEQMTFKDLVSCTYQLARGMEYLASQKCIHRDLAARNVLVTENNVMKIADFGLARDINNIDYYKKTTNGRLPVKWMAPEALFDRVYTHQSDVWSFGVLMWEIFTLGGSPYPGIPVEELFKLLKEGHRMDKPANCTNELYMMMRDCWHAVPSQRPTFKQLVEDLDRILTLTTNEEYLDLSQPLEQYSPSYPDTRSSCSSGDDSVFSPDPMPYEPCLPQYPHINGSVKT
Conditions: not given
In outline: (§2)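 Recombinant kinase was incubated with compound in reaction buffer containing 5 μM ATP, in wells precoated with poly(Glu,Tyr) 4:1, for 1 h at 37 °C. Phosphorylation was detected by ELISA.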
On to `COc1cc(NC(=O)c2ccc(C)c(C#Cc3cncc4ccccc34)c2)cc(OC)c1`, for which the IC50 was over 1000 nM.

The target of the next series is Macrophage colony-stimulating factor 1 receptor (Homo sapiens, UniProt P07333). The experiment in a line: Inhibition of recombinant CSF1R (unknown origin) using poly (Glu, Tyr)4:1 as substrate measured after 1 hr by ELISA.
Chain of Macrophage colony-stimulating factor 1 receptor (P07333 whole entry): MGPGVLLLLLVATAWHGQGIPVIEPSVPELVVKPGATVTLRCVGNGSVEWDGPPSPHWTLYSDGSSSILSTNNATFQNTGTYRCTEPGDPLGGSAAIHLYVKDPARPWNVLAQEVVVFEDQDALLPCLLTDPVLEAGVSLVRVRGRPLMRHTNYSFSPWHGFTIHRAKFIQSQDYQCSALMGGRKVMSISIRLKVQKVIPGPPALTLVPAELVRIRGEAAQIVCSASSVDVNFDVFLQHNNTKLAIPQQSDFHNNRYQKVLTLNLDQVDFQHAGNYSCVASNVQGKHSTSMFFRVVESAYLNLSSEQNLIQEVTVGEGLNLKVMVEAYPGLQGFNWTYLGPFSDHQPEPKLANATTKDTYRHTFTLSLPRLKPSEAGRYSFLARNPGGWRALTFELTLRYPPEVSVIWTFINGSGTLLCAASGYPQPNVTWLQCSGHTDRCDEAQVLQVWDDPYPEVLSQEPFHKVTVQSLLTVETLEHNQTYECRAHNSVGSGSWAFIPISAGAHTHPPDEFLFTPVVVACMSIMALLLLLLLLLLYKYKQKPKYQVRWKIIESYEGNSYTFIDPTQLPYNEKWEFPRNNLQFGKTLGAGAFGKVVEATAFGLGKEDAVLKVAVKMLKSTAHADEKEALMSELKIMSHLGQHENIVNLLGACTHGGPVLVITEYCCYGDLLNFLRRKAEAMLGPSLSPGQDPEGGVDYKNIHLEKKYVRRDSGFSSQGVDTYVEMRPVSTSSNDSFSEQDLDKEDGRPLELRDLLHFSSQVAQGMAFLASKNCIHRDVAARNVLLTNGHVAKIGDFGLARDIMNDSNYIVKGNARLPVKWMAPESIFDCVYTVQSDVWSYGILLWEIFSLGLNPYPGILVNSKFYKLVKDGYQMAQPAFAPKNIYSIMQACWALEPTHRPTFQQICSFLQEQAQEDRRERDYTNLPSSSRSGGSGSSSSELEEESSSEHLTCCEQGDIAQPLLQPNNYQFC
Conditions: not given
As for `COc1cc(NC(=O)c2cccc(C#Cc3cc(-c4cnn(C)c4)cnc3N)c2)cc(OC)c1`, the IC50 was found to be 16.1 nM. For `Cc1ccc(C(=O)Nc2ccc(Cl)cc2Cl)cc1C#Cc1cc(-c2cnn(C)c2)cnc1N`, the IC50 came out at 5.9 nM.

With `Cc1ccc(C(=O)Nc2cccc(C(F)(F)F)c2)cc1C#Cc1cc(-c2cnn(C)c2)cnc1N`, the IC50 was determined as 2.4 nM.

Regarding `COc1cc(NC(=O)c2ccc(Cl)c(C#Cc3cc(-c4cnn(C)c4)cnc3N)c2)cc(OC)c1`, the IC50 is 6.5 nM. On the same count and under the same terms, the value for `Cc1ccc(CNc2ccc(Cl)cc2)cc1C#Cc1cc(-c2cnn(C)c2)cnc1N` was over 1000 nM; that for `Cc1ccc(C(=O)Nc2ccc(CN3CCN(C)CC3)c(C(F)(F)F)c2)cc1C#Cc1cncc2ccccc12` was 46 nM; that for `Cc1ccc(C(=O)N(C)c2ccc(Cl)cc2)cc1C#Cc1cc(-c2cnn(C)c2)cnc1N` was over 1000 nM. As to `COc1cc(NC(=O)c2ccc(C)c(C#Cc3cccnc3)c2)cc(OC)c1`, the 50% inhibitory concentration (IC50) was 219 nM.

For `COc1cc(NC(=O)c2ccc(C)c(C#Cc3cnc4cccnn34)c2)cc(OC)c1`, the IC50 was found to be 25.1 nM. On the same count and under the same terms, the result for `COc1cc(NC(=O)c2ccc(C)c(C#Cc3cc(-c4cnn(C)c4)cnc3N)c2)cc(OC)c1` reads 2.6 nM. For the compound `COc1cc(NC(=O)c2ccc(C)c(C#Cc3cncc4ccccc34)c2)cc(OC)c1`, the IC50 was determined as 23.4 nM. In the case of `Cc1ccc(C(=O)Nc2cccc(Cl)c2)cc1C#Cc1cc(-c2cnn(C)c2)cnc1N`, the IC50 was 1.3 nM. As to `Cc1cc(C(=O)Nc2ccc(Cl)cc2)ccc1C#Cc1cc(-c2cnn(C)c2)cnc1N`, the IC50 was over 1000 nM.

In the case of `COc1cc(NC(=O)c2ccc(C)c(C#Cc3cc(C(N)=O)cnc3N)c2)cc(OC)c1`, the IC50 is 3.5 nM. Regarding `COc1cc(NC(=O)c2ccc(F)c(C#Cc3cc(-c4cnn(C)c4)cnc3N)c2)cc(OC)c1`, the IC50 was 160 nM.

Consider `Cc1ccc(C(=O)Nc2ccc(Cl)c(Cl)c2)cc1C#Cc1cc(-c2cnn(C)c2)cnc1N`, for which the IC50 amounted to 10.8 nM. As to `Cc1ccc(C(=O)Nc2ccccc2Cl)cc1C#Cc1cc(-c2cnn(C)c2)cnc1N`, the IC50 turned out to be 318 nM. Take `COc1cc(NC(=O)c2ccc(C(F)(F)F)c(C#Cc3cc(-c4cnn(C)c4)cnc3N)c2)cc(OC)c1`: the IC50 was over 1000 nM.

On to `Cc1ccc(NC(=O)c2ccc(Cl)cc2)cc1C#Cc1cc(-c2cnn(C)c2)cnc1N`, for which the half-inhibitory concentration (IC50) came out at 7.2 nM. The same measure, in the same setting: the result for `CNC(=O)c1cnc(N)c(C#Cc2cc(C(=O)Nc3cc(OC)cc(OC)c3)ccc2C)c1` reads 8.1 nM; that for `COc1cccc(NC(=O)c2ccc(C)c(C#Cc3cc(-c4cnn(C)c4)cnc3N)c2)c1`, 1.4 nM; that for `COc1ccc(NC(=O)c2ccc(C)c(C#Cc3cc(-c4cnn(C)c4)cnc3N)c2)cc1`, 1.4 nM.

As to `Cc1ccc(C(=O)Nc2ccc(C(F)(F)F)cc2)cc1C#Cc1cc(-c2cnn(C)c2)cnc1N`, the IC50 was 3 nM.

As to `COc1cc(NC(=O)c2ccc(C)c(C#Cc3cc(Cl)cnc3N)c2)cc(OC)c1`, the IC50 stood at 16.6 nM.

Regarding `COC(=O)c1cnc(N)c(C#Cc2cc(C(=O)Nc3cc(OC)cc(OC)c3)ccc2C)c1`, the IC50 came out at 5.5 nM. Take `COc1cc(NC(=O)c2ccc(C)c(C#Cc3cccnc3N)c2)cc(OC)c1`: the half-inhibitory concentration (IC50) was determined as 28.5 nM. Turning to `COc1cc(NC(=O)c2ccc(C(C)C)c(C#Cc3cc(-c4cnn(C)c4)cnc3N)c2)cc(OC)c1`, the IC50 is over 1000 nM. Still for that read-out and setting: the value for `Cc1ccc(C(=O)Nc2ccccc2)cc1C#Cc1cc(-c2cnn(C)c2)cnc1N` was 6.5 nM; that for `COc1cc(NC(=O)c2ccc(OC)c(C#Cc3cc(-c4cnn(C)c4)cnc3N)c2)cc(OC)c1` was 263 nM; that for `COc1ccccc1NC(=O)c1ccc(C)c(C#Cc2cc(-c3cnn(C)c3)cnc2N)c1` was 20.2 nM.

Another series concerns the target Fibroblast growth factor receptor 1 (Homo sapiens, UniProt P11362). The experiment in a line: Inhibition of recombinant human N-terminal GST-tagged FGFR1 (456 to 765 residues) expressed in baculovirus infected Sf21 insect cells using poly (Glu, Tyr)4:1 as substrate measured after 1 hr by ELISA.
Conditions: not given
Summed up: as §2
On to `COc1cc(NC(=O)c2ccc(C)c(C#Cc3cncc4ccccc34)c2)cc(OC)c1`, for which the IC50 was over 1000 nM.

For the next series, the system named is RAW264.7. As to the kind of experiment: Antiinflammatory activity in mouse RAW264.7 cells assessed as reduction in LPS-induced TNFalpha release measured after 24 hrs by ELISA. Conditions: RAW264.7, 24 h. Format: functional, cell-based. In outline:
as §1
For the compound `FC(F)(F)c1ccc(CNc2ccc(Cc3c[nH]c4ncc(Cl)cc34)cn2)cn1` [PEXIDARTINIB], the IC50 amounted to 400 nM.

Another series has as its target Fibroblast growth factor receptor 3 (Homo sapiens, UniProt P22607). As to the kind of experiment: Inhibition of recombinant human N-terminal His6-tagged FGFR3 (447 to 761 residues) expressed in baculovirus infected Sf21 insect cells using poly (Glu, Tyr)4:1 as substrate measured after 1 hr by ELISA.
Conditions: not given
Summed up:
as §2
On to `COc1cc(NC(=O)c2ccc(C)c(C#Cc3cncc4ccccc34)c2)cc(OC)c1`, for which the IC50 is over 1000 nM.

Tested on in a further series: not listed separately
As to the kind of experiment: Cytotoxicity against mouse RAW264.7 cells assessed as reduction in cell viability measured after 24 hrs by CCK8 assay. The format is cell-based.
Conditions: not given
In outline:
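RAW264.7 cells were seeded in triplicate in DMEM and exposed to compound for 24 h. CCK-8 was added, incubated 1 h, and absorbance read at 450 nm with 570 nm reference. CC50 from log(inhibitor) versus normalized response nonlinear fit.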
(In general: Tetrazolium assays rely on reduction of a dye to a coloured formazan, in cell work by metabolically active cells.)
Usually CC50 stands for the concentration that lowers cell viability or growth by half. As for `FC(F)(F)c1ccc(CNc2ccc(Cc3c[nH]c4ncc(Cl)cc34)cn2)cn1` [PEXIDARTINIB], the CC50 at 24 h amounted to 20500 nM.

The next series addresses Fibroblast growth factor receptor 4 (Homo sapiens, UniProt P22455). As to the kind of experiment: Inhibition of recombinant human N-terminal His6-tagged FGFR4 (442 to 755 residues) expressed in baculovirus infected Sf21 insect cells using poly (Glu, Tyr)4:1 as substrate measured after 1 hr by ELISA.
Conditions: not given
Summed up:
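ELISA kinase assay: recombinant kinase added to wells precoated with poly(Glu,Tyr)4:1 and incubated with compound in reaction buffer containing 5 μM ATP, 37 °C for 1 h; wells then washed before antibody detection.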
Consider `COc1cc(NC(=O)c2ccc(C)c(C#Cc3cncc4ccccc34)c2)cc(OC)c1`, for which the IC50 is over 1000 nM.
